This note sets out measurements from ChEMBL document CHEMBL2380206, “Discovery of potent, selective chymase inhibitors via fragment linking strategies” (J Med Chem, 2013).

One data set concerns the target T1, Cathepsin G (Homo sapiens, UniProt P08311).
T1 sequence (P08311 whole entry): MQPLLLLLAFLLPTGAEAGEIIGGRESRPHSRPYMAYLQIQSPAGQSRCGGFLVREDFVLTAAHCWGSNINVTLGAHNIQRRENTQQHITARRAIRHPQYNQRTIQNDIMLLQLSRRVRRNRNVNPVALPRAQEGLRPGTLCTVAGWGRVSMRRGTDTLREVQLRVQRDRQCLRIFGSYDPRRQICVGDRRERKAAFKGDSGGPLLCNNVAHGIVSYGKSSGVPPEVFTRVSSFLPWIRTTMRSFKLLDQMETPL
The data set is described as follows: Inhibition of human cathepsin G using bis(succinoyl-L-alanyl-L-prolyl-L-phenylalanylamide) as substrate after 1 hr by fluorescence assay.
As a reminder, the IC50 is the concentration needed to halve the response being measured. Regarding `CCCC(CC(=O)O)n1c(=O)n(Cc2cc(Cl)cc3c2CC(=O)N3)c2ccccc21` (stereo not given), the IC50 was over 10 µM.
Still for that read-out and setting: for `CCCC(Cn1c(=O)n(Cc2cc(Br)cc3c2CC(=O)N3)c2ccccc21)C(=O)O` (stereo not given) the value was over 10 µM; for `O=C1Cc2ccc(Cl)cc2N1`, over 1000 µM.
The same measure, in the same setting: as for `O=C(O)CCn1c(=O)n(Cc2cc(Cl)cc3c2CC(=O)N3)c2ccccc21`, the figure is over 10 µM.
The same measure, in the same setting: for `O=C(O)CCn1c(=O)n(Cc2cc(Br)cc3c2CC(=O)N3)c2ccccc21` the value was over 10 µM; for `O=C(O)CCCSc1nc2ccccc2n1Cc1cc(Cl)cc2c1CC(=O)N2`, 3.8 µM.
`Cc1cccc2scc(Cn3c(=O)n(CCCC(=O)O)c4ccccc43)c12` displayed a half-maximal inhibitory concentration (IC50) of 1.4 µM.
On the same count and under the same terms, as for `CCCC(CC(=O)O)n1c(=O)n(Cc2cc(Br)cc3c2CC(=O)N3)c2ccccc21` (stereo not given), the figure is 5.4 µM; as for `CCCC(Cn1c(=O)n(Cc2cc(Br)cc3[nH]c(=O)sc23)c2ccccc21)C(=O)O` (stereo not given), over 10 µM; as for `CCCC(CC(=O)O)n1c(=O)n(Cc2cccc3c2CC(=O)N3)c2ccccc21` (stereo not given), over 10 µM.
On the same count and under the same terms, for `Cc1cccc2scc(Cn3c(SCCCC(=O)O)nc4ccccc43)c12` the value was 0.052 µM.

The next data set has as its target T2, Chymase (Homo sapiens, UniProt P23946).
T2 sequence (P23946 whole entry): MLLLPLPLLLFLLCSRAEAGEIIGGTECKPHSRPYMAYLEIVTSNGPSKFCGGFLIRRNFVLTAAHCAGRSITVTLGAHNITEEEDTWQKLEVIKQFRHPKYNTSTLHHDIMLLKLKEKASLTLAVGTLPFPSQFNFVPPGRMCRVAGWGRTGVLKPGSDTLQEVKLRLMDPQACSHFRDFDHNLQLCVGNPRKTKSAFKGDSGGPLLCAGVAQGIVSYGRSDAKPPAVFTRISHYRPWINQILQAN
Nature of the data set: Inhibition of recombinant human chymase using bis(succinoyl-L-alanyl-L-prolyl-L-phenylalanylamide) as substrate after 1 hr by fluorescence assay.
For `O=C1Cc2c(Cl)cccc2N1`, the IC50 was over 1000 µM.
In the case of `O=C1NCc2ccc(Cl)cc21`, the IC50 was over 1000 µM.
On to `O=C1Cc2ccccc2N1` [OXINDOLE], for which the IC50 was over 1000 µM.
Same read-out and setting: for `O=C1Cc2ccc(Br)cc2N1` the value was 570 µM; for `O=C1Cc2cc(Cl)ccc2N1`, over 1000 µM; for `CN1C(=O)Cc2ccc(Cl)cc21`, over 1000 µM.
On the same count and under the same terms, as for `O=C1Cc2cccc(Cl)c2N1`, the figure is over 1000 µM.

In the next data set the test system is Liver microsomes. Nature of the data set: Metabolic stability in human liver microsomes assessed as GSH adduct formation incubated for 3 min prior to NADPH addition measured after 2 hrs by mass spectrometric analysis.
For the compound `CCCC(CC(=O)O)n1c(=O)n(Cc2cc(Cl)cc3c2CC(=O)N3)c2ccccc21` (stereo not given), the Stability result is on record as “Stable”.

The species named for the next data set is Homo sapiens. Nature of the data set: Selectivity ratio of IC50 for human cathepsin G to IC50 for recombinant human chymase. The gist of the method: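 Both IC50s from the same fluorogenic rhodamine 110 bis(Suc-Ala-Ala-Pro-Phe-amide) assay, 1 h at 28 °C/80% humidity, ex 485 / em 530 nm, with 0.01% CHAPS, 100 μM TCEP and 1% DMSO. Chymase: 500 pM recombinant human enzyme, 100 nM substrate, 20 mM Tris-HCl pH 8.0, 50 mM NaCl. Cathepsin G: 4 nM enzyme, 300 nM substrate, PBS plus 10 mM HEPES pH 7.4.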
As to `Cc1cccc2scc(Cn3c(SCCCC(=O)O)nc4ccccc43)c12`, the Ratio IC50 was found to be 10.
